Data on one molecule can be found in ChEMBL document CHEMBL4325842, “Design, synthesis, and biological evaluation of novel aminopyrimidinylisoindolines as AXL kinase inhibitors” (Bioorg Med Chem Lett, 2018).

Assay [1] relates to U-87 MG. In words: Antiproliferative activity against human U87MG cells after 2 days by spectrophotometric analysis. It counts as functional, U-87MG ATCC. To be noted: 48 h.
For assay [2], the target named is Tyrosine-protein kinase receptor UFO (Homo sapiens) (UniProt P30530). Description: Inhibition of human AXL at 10 uM using EAIYAAPFAKKK as substrate by [gamma-33P]-ATP assay relative to control. The method, boiled down:
(§1)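 Commercial kinase panel screen at a single concentration of 10 μM. % inhibition was calculated as 100 minus % activity.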

Assay [3] concerns the target Mast/stem cell growth factor receptor Kit (Homo sapiens) (UniProt P10721). Description: Inhibition of human c-KIT at 10 uM using poly[Glu:Tyr] (4:1) as substrate by [gamma-33P]-ATP assay relative to control. The gist of the method:
(§2)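 Kinase-panel profiling (50 oncogenic kinases) run by an outside contract service. The test compound was tested at a single concentration of 10 μM. Percent inhibition was calculated as 100 minus % remaining activity.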

In assay [4] the target is Tyrosine-protein kinase JAK1 (Homo sapiens) (UniProt P23458). In words: Inhibition of human JAK1 at 10 uM using poly[Glu:Tyr] (4:1) as substrate by [gamma-33P]-ATP assay relative to control. The method, boiled down:
as §1

Assay [5] concerns the target Dual specificity mitogen-activated protein kinase kinase 1 (Homo sapiens) (UniProt Q02750). In words: Inhibition of human MEK1 at 10 uM using ERK2 (K52R) as substrate by [gamma-33P]-ATP assay relative to control. The method, boiled down:
as §1

Assay [6] has as its target Tyrosine-protein kinase Mer (Homo sapiens) (UniProt Q12866). In words: Inhibition of human MER at 10 uM using poly[Glu:Tyr] (4:1) as substrate by [gamma-33P]-ATP assay relative to control. The gist of the method:
as §1

The target of assay [7] is Serine/threonine-protein kinase 26 (Homo sapiens) (UniProt Q9P289). Description: Inhibition of human MST4 at 10 uM using MBP as substrate by [gamma-33P]-ATP assay relative to control. The method, boiled down:
as §1

Assay [8] has as its target Casein kinase I isoform epsilon (Homo sapiens) (UniProt P49674). In words: Inhibition of human CK1 epsilon at 10 uM using KRRRAL[pS]VASLPGL as substrate by [gamma-33P]-ATP assay relative to control. The gist of the method:
as §1

Assay [9] deals with Ephrin type-A receptor 1 (Homo sapiens) (UniProt P21709). In words: Inhibition of human EPHA1 at 10 uM using poly[Glu:Tyr] (4:1) as substrate by [gamma-33P]-ATP assay relative to control. The gist of the method: as §1
The target of assay [10] is Fibroblast growth factor receptor 1 (Homo sapiens) (UniProt P11362). Description: Inhibition of human FGFR1 at 10 uM using KKKSPGEYVNIEFG as substrate by [gamma-33P]-ATP assay relative to control. The method, boiled down: as §1
Assay [11] deals with Insulin receptor (Homo sapiens) (UniProt P06213). In words: Inhibition of human IR at 10 uM using poly[Glu:Tyr] (4:1) as substrate by [gamma-33P]-ATP assay relative to control. The method, boiled down:
as §1

The target in assay [12] is Protein kinase C alpha type (Homo sapiens) (UniProt P17252). Description: Inhibition of human PKCalpha at 10 uM using ERMRPRKRQGSVRRRV as substrate by [gamma-33P]-ATP assay relative to control. The method, boiled down:
as §2

Assay [13] has as its target T1, Serine/threonine-protein kinase PLK1 (Homo sapiens, UniProt P53350). In words: Inhibition of human PLK1 at 10 uM using casein as substrate by [gamma-33P]-ATP assay relative to control. The gist of the method:
as §2

Assay [14] concerns the target Macrophage-stimulating protein receptor (Homo sapiens) (UniProt Q04912). Description: Inhibition of human RON at 10 uM using KKSRGDYMTMQIG as substrate by [gamma-33P]-ATP assay relative to control. The gist of the method: as §2
In assay [15] the target is Tyrosine-protein kinase SYK (Homo sapiens, UniProt P43405). Description: Inhibition of human SYK at 10 uM using poly[Glu:Tyr] (4:1) as substrate by [gamma-33P]-ATP assay relative to control. The gist of the method: as §2
The target in assay [16] is T2, Tyrosine-protein kinase receptor UFO (Homo sapiens, UniProt P30530).
T2 sequence (P30530 whole entry): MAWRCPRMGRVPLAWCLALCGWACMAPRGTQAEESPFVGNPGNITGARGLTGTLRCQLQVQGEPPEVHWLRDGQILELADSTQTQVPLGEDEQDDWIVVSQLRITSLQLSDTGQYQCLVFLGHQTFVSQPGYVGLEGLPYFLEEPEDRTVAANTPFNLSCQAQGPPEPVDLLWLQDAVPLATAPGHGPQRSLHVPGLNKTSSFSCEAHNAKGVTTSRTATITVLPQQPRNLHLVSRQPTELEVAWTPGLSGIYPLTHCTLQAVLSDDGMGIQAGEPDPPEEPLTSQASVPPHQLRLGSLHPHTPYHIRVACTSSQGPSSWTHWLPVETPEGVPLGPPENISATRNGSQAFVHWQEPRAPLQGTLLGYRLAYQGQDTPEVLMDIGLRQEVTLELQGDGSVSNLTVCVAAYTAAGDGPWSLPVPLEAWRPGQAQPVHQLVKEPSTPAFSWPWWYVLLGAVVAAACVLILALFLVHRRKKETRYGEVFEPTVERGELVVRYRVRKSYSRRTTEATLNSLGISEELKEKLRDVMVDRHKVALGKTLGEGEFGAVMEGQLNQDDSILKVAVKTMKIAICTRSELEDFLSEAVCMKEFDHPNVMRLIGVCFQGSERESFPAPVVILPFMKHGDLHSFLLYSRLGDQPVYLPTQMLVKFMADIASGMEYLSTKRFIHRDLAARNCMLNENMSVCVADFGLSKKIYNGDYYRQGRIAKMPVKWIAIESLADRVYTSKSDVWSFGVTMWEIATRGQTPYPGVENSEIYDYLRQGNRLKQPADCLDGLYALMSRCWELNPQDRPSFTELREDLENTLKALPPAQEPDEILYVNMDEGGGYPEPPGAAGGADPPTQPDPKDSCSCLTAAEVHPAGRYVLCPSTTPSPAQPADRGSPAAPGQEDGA
In words: Inhibition of human AXL using EAIYAAPFAKKK as substrate by [gamma-33P]-ATP assay.

In assay [17] the target is Tyrosine-protein kinase Mer (Homo sapiens, UniProt Q12866). Description: Inhibition of human MER using poly[Glu:Tyr] (4:1) as substrate by [gamma-33P]-ATP assay.
For assay [18], the target named is T1, Serine/threonine-protein kinase PLK1. Description: Inhibition of human PLK1 using casein as substrate by [gamma-33P]-ATP assay.
In assay [19] the test system is MDA-MB-231. In words: Antiproliferative activity against human MDA-MB-231 cells after 2 days by spectrophotometric analysis. As to conditions: MDA-MB-231, 48 h. It is filed as functional.
Assay [20] deals with NOMO-1. Description: Antiproliferative activity against human NOMO1 cells after 2 days by spectrophotometric analysis. To be noted: NOMO-1, 48 h. It counts as functional.
For assay [21], the system named is MV4-11. In words: Antiproliferative activity against human MV4-11 cells after 2 days by spectrophotometric analysis. It is filed as functional. To be noted: MV4-11, 48 h.
Assay [22] has as its system PANC-1. Description: Antiproliferative activity against human PANC1 cells after 2 days by spectrophotometric analysis. As to conditions: PANC-1, 48 h. It counts as functional.
The subject of assay [23] is HT-1080. Description: Antiproliferative activity against human HT1080 cells after 2 days by spectrophotometric analysis. It counts as functional. To be noted: HT-1080, 48 h.

SMILES strings stand for the structures.

T1 sequence (P53350 whole entry): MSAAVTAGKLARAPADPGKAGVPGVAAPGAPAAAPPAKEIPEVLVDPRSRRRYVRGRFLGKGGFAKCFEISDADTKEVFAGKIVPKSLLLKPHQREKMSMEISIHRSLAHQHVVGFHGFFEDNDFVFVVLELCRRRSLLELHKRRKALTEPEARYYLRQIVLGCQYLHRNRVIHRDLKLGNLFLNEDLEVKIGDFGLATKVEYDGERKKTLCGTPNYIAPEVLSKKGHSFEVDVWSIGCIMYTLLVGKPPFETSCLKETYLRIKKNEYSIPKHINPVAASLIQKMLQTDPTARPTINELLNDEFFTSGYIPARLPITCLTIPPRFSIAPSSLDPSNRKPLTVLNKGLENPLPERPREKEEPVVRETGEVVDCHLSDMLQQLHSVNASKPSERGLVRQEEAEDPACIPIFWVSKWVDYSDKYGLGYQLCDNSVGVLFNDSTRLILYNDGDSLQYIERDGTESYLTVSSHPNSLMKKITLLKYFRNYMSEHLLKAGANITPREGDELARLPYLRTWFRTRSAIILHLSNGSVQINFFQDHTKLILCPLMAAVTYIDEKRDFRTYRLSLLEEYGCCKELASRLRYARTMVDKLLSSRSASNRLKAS
Fibroblast growth factor receptor 1 (Homo sapiens), sequence (P11362 22-822 limits assumed): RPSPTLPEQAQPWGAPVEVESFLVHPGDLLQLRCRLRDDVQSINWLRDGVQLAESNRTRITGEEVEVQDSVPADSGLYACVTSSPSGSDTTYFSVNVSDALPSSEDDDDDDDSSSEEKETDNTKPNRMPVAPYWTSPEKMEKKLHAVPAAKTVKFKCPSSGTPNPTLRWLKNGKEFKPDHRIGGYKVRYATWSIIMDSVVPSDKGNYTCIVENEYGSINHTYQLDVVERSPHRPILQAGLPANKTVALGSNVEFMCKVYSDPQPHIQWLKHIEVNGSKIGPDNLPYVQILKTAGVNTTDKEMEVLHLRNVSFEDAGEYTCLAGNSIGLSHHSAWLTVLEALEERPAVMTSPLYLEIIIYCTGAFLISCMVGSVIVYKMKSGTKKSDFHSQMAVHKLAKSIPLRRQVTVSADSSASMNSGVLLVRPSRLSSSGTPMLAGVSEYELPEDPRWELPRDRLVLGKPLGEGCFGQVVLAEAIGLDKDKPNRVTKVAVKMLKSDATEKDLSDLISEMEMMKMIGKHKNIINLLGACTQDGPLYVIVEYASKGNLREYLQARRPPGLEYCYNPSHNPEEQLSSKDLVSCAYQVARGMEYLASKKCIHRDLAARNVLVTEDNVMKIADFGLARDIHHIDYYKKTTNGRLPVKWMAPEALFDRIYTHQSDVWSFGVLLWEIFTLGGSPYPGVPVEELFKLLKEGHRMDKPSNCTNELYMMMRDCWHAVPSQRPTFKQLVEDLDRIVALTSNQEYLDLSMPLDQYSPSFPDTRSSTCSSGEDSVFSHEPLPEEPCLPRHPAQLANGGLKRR
Dual specificity mitogen-activated protein kinase kinase 1 (Homo sapiens), sequence (Q02750 whole entry): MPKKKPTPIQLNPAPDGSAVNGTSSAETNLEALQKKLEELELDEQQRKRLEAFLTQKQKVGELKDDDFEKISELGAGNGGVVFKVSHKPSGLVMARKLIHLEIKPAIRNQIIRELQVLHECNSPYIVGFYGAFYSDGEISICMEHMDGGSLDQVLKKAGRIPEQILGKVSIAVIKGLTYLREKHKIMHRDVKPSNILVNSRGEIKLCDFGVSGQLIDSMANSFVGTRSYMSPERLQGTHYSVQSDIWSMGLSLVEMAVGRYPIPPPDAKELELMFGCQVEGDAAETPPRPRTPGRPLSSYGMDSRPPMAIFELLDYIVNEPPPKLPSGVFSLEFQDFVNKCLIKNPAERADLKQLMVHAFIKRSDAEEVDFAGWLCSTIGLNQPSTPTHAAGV
Insulin receptor (Homo sapiens), sequence (P06213 28-758 limits assumed): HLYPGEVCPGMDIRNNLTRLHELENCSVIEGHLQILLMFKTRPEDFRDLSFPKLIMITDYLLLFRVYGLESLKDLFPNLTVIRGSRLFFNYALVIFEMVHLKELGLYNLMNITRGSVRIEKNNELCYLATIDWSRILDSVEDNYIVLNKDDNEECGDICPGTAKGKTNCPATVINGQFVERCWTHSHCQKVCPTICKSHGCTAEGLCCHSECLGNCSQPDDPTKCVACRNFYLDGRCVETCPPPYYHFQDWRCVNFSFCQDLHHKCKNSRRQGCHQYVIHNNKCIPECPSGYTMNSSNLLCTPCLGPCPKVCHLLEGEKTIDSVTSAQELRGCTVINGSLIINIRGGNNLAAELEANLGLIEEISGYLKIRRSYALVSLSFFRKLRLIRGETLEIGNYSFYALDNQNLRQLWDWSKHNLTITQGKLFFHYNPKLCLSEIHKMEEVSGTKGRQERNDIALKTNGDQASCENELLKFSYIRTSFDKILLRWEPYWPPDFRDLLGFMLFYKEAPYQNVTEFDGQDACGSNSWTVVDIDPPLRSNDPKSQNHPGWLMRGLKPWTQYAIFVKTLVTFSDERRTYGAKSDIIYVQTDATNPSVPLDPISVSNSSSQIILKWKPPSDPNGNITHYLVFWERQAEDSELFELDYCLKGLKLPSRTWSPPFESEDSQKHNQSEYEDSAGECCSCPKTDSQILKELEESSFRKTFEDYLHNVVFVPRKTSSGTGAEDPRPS
Insulin receptor (Homo sapiens), sequence (P06213 763-1382 limits assumed): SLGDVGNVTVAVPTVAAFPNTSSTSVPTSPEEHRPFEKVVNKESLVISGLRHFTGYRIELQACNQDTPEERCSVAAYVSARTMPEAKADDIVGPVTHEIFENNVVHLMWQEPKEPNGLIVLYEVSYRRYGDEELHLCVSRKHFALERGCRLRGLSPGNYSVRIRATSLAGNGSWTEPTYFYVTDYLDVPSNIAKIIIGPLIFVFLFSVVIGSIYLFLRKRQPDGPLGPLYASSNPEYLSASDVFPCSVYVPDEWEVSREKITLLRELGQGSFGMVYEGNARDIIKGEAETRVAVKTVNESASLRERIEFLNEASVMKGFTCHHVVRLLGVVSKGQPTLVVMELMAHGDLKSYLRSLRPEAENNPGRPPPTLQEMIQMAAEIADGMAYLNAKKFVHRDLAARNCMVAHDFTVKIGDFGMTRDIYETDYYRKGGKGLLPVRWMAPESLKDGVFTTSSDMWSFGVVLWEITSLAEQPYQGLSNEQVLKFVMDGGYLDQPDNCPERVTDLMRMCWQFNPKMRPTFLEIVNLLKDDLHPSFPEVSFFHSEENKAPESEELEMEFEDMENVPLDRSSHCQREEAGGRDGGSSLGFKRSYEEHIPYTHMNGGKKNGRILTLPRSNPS
Ephrin type-A receptor 1 (Homo sapiens), sequence (P21709 whole entry): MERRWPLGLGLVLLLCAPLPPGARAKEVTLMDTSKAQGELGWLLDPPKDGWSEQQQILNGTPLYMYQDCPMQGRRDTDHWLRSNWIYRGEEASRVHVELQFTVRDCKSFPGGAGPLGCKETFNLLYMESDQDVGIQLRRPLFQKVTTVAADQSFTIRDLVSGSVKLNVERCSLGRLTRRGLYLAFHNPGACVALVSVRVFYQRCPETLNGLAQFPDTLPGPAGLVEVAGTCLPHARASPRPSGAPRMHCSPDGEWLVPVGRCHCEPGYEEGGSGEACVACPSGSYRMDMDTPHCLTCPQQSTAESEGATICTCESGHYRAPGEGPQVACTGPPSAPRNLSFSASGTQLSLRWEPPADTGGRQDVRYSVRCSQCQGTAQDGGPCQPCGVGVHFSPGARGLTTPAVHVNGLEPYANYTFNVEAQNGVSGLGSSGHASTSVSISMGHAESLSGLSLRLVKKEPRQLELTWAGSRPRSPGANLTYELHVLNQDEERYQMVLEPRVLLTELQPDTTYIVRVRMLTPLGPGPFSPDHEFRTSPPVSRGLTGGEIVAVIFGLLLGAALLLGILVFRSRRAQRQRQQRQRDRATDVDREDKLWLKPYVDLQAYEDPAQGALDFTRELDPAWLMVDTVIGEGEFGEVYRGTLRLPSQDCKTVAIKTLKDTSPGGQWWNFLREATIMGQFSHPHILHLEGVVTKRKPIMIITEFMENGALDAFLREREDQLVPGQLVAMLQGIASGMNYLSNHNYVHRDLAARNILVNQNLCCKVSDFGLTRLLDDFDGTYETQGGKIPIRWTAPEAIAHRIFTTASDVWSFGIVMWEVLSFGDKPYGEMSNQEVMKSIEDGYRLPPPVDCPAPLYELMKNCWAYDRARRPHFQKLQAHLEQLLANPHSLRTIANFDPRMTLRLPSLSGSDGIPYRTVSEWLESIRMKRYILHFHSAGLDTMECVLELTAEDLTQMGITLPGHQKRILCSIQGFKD
Casein kinase I isoform epsilon (Homo sapiens), sequence (P49674 whole entry, looked up, canonical isoform): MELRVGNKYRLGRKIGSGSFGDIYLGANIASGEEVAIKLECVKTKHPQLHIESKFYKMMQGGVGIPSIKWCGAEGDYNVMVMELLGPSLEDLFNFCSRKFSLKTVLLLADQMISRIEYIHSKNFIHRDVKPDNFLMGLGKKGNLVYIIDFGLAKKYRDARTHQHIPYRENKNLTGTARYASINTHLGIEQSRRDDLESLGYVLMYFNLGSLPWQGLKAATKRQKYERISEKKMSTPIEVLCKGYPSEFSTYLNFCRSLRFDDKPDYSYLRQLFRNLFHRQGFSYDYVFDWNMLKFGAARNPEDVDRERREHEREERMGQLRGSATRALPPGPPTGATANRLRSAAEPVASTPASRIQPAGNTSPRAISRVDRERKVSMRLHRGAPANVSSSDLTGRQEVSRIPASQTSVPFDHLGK
Serine/threonine-protein kinase 26 (Homo sapiens), sequence (Q9P289 2-416 limits assumed): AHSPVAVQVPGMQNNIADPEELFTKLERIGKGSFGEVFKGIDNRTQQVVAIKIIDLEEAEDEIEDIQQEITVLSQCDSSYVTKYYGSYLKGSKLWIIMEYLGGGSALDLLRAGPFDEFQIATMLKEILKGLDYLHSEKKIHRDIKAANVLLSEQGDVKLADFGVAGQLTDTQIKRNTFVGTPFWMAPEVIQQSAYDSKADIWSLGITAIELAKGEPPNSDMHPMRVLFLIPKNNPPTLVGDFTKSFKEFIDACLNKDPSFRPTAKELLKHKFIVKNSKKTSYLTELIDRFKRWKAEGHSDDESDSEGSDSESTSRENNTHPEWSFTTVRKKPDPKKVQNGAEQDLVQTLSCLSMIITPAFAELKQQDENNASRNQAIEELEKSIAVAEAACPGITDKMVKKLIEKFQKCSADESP

Take `CC(=O)N1CCN(c2ccc(Nc3ncc(C(F)(F)F)c(N4Cc5cccc(N(C)S(C)(=O)=O)c5C4)n3)cc2)CC1`: the GI50 in assay [1] came out at 22100 nM; in assay [19], 500 nM; in assay [20] it was 3800 nM; in [21] it was 100 nM; in assay [22], 430 nM; in assay [23], 1800 nM. Moreover, the inhibition was determined as 92.1% in assay [2]; 17.8% in assay [3]; 75.4% in assay [4]; 3.6% in [5]; 90.6% in assay [6]; 25.3% in assay [7]. For the same molecule, the inhibition is -2.5% in assay [8]; 13.1% in [9]; 26% in [10]; 89.8% in assay [11]; 19.3% in assay [12]; 95.2% in assay [13]. Further, the inhibition is 40.1% in assay [14] and 95.3% in [15]. Further, the IC50 in [16] was below 0.5 nM; in assay [17], 25 nM; in assay [18], 8.8 nM.

By GI50 is commonly meant the concentration at which growth is held to half of that of the control. The low end stands for greater sensitivity of the cells, the high end for lower sensitivity of the cells. What is called inhibition is the drop in the measured response relative to a control, in per cent. A word on the IC50: it is the point on the concentration scale where inhibition reaches its midpoint. A high value points to weaker potency in that assay.
